Test results from article PMC8621847 (Research in Pharmaceutical Sciences, 2021).
“Also recorded” adds a separate entry of the source.

How the values were obtained:
HUVEC cell line = assay: MTT cytotoxicity assay, HUVEC normal cell line; type: cell-based; conditions: Homo sapiens, 48 h, read-out: IC50 HUVEC
Method in brief: (§1)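 Cells grown in RPMI-1640 with 10% FBS and 1% penicillin/streptomycin, seeded at 5-7 × 10^4 per well, 37 °C, 5% CO2. Test compound at final 1, 4, 6, 8, 10, 40, 60, 80 and 100 μM for 48 h. MTT (5 mg/mL in PBS) added for 3 h, formazan dissolved in DMSO, absorbance read at 570 nm. Doxorubicin (20 μM) was the positive control, untreated cells set 100% viability, and medium was the blank. Triplicate, repeated on three days.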

MCF-7 cell line = assay: MTT cytotoxicity assay, MCF-7 cell line; type: cell-based; conditions: for cytotoxic effect on MCF-7 cell line (in words): MTT assay; for improvement of cytotoxicity by hybridization, compared with VIIa and VIIb: MCF-7, fused pyrazole hybrids versus benzoxazinones VIIa and VIIb
Method in brief: as §1

Structure (SMILES)	IC50 (HUVEC cell line) [µM]	cytotoxic effect on MCF-7 cell line (in words) (MCF-7 cell line)	improvement of cytotoxicity by hybridization, compared with VIIa and VIIb (MCF-7 cell line)
COc1cccc2c1C(=O)c1c(O)c3c(c(O)c1C2=O)C[C@@](O)(C(=O)CO)C[C@@H]3O[C@H]1C[C@H](N)[C@H](O)[C@H](C)O1 [Doxorubicin, reference compound]	21.17 ± 0.05	–	–
O=C1OC(c2ccccc2)=N/C1=C\c1ccc([N+](=O)[O-])cc1 [Vb, (Z)-4-(4-nitrobenzylidene)-2-phenyloxazol-5(4H)-one]	93.3 ± 4.11	no remarkable cytotoxic effect; also recorded: no inhibitory activity	–
Cc1nc2ccccc2c(=O)n1N1C(=O)/C(=C/c2ccc(Cl)cc2)N=C1c1ccccc1 [XIIIa, (Z)-3-(4-(4-chlorobenzylidene)-5-oxo-2-phenyl-4,5-dihydro-1H-imidazol-1-yl)-2-methylquinazolin-4(3H)-one]	94.41 ± 0.89	–	–
O=C(N/C(=C/c1ccc(Cl)cc1)c1nc2ccccc2c2cc(=O)[nH]n12)c1ccccc1 [IXa, (E)-N-(2-(4-chlorophenyl)-1-(2-oxo-2,3-dihydropyrazolo[1,5-c]quinazolin-5-yl)vinyl)benzamide]	79 ± 3.71	–	3-4 times
O=C(N/C(=C/c1ccc(Cl)cc1)c1nc2ccccc2c(=O)o1)c1ccccc1 [VIIa, (E)-N-(2-(4-chlorophenyl)-1-(4-oxo-4H-benzo[d][1,3]oxazin-2-yl)vinyl)benzamide]	72.2 ± 1.5	–	–
Cc1nc2ccccc2c(=O)n1N1C(=O)/C(=C/c2ccc([N+](=O)[O-])cc2)N=C1c1ccccc1 [XIIIb, (Z)-2-methyl-3-(4-(4-nitrobenzylidene)-5-oxo-2-phenyl-4,5-dihydro-1H-imidazol-1-yl) quinazolin-4(3H)-one]	81.2 ± 6.17	–	–
O=C(N/C(=C/c1ccc([N+](=O)[O-])cc1)c1nc2ccccc2c2cc(=O)[nH]n12)c1ccccc1 [IXb, (E)-N-(2-(4-nitrophenyl)-1-(2-oxo-2,3-dihydropyrazolo[1,5-c]quinazolin-5-yl)vinyl) benzamide]	96.2 ± 4.66	–	3-4 times
O=C1OC(c2ccccc2)=N/C1=C\c1ccc(Cl)cc1 [Va, (Z)-4-(4-chlorobenzylidene)-2-phenyloxazol-5(4H)-one]	96.4 ± 2.22	no remarkable cytotoxic effect; also recorded: no inhibitory activity	–
